Experimental data from PMC8441110 (Computational and Structural Biotechnology Journal, 2021).
Where no end group is shown, it is not given here.

Tests used:
[1] = tested on: Staphylococcus aureus (S. aureus) (NCTC 10788); assay: MIC/MBC determination; assay type: cell-based; settings: 37 °C, 20 h; for MBC: 10 µl from MIC wells on MHA, no colony growth; for MIC: MHB, 5 × 10^5 CFU/ml, read at 550 nm
Procedure, shortened: (§1)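 Bacteria grown overnight at 37 °C in MHB and diluted to 5 × 10^5 CFU/ml. Peptide stocks in PBS, two-fold from 51200 µM to 100 µM, added 1 µl per 99 µl suspension. Norfloxacin (20 mg/l) was the positive control. After 20 h at 37 °C, OD 550 nm read; MIC = no apparent growth. For MBC, 10 µl from MIC and higher wells spotted on MHA, 37 °C 20 h; lowest without colonies.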

[2] = tested on: Escherichia coli (E. coli) (ATCC 8739); assay: MIC/MBC determination; assay type: cell-based; settings: 37 °C, 20 h; for MBC: 10 µl from MIC wells on MHA, no colony growth; for MIC: MHB, 5 × 10^5 CFU/ml, read at 550 nm
Procedure, shortened: as §1

MRSA (NCTC 12493) [3] = assay: MIC/MBC determination; assay type: cell-based, Methicillin-resistant Staphylococcus aureus; settings: 37 °C, 20 h; for MBC: 10 µl from MIC wells on MHA, no colony growth; for MIC: MHB, 5 × 10^5 CFU/ml, read at 550 nm
Procedure, shortened: as §1

[4] = tested on: Klebsiella pneumoniae (K. pneumoniae) (ATCC 43816); assay: MIC/MBC determination; assay type: cell-based; settings: 37 °C, 20 h; for MBC: 10 µl from MIC wells on MHA, no colony growth; for MIC: MHB, 5 × 10^5 CFU/ml, read at 550 nm
Procedure, shortened: as §1

[5] = tested on: Enterococcus faecium (E. faecium) (NTCC-12697); assay: MIC/MBC determination; assay type: cell-based; settings: 37 °C, 20 h; for MBC: 10 µl from MIC wells on MHA, no colony growth; for MIC: MHB, 5 × 10^5 CFU/ml, read at 550 nm
Procedure, shortened: as §1

[6] = tested on: Pseudomonas aeruginosa (P. aeruginosa) (ATCC 9027); assay: MIC/MBC determination; assay type: cell-based; settings: 37 °C, 20 h; for MBC: 10 µl from MIC wells on MHA, no colony growth; for MIC: MHB, 5 × 10^5 CFU/ml, read at 550 nm
Procedure, shortened: as §1

MRSA (BO38 V1S1 A) = assay: MIC/MBC determination; assay type: cell-based, Methicillin-resistant Staphylococcus aureus; settings: 37 °C, 20 h; for MBC: 10 µl from MIC wells on MHA, no colony growth; for MIC: MHB, 5 × 10^5 CFU/ml, read at 550 nm
Procedure, shortened: as §1

MRSA (BO42 V2E1 A) = assay: MIC/MBC determination; assay type: cell-based, Methicillin-resistant Staphylococcus aureus; settings: 37 °C, 20 h; for MBC: 10 µl from MIC wells on MHA, no colony growth; for MIC: MHB, 5 × 10^5 CFU/ml, read at 550 nm
Procedure, shortened: as §1

MRSA (ATCC BAA 1707) = assay: MIC/MBC determination; assay type: cell-based, Methicillin-resistant Staphylococcus aureus; settings: 37 °C, 20 h; for MBC: 10 µl from MIC wells on MHA, no colony growth; for MIC: MHB, 5 × 10^5 CFU/ml, read at 550 nm
Procedure, shortened: as §1

S. aureus (NCTC 10788) = assay: Condition sensitivity assay; assay type: cell-based, Staphylococcus aureus
MRSA (NCTC 12493) [7] = assay: Condition sensitivity assay; assay type: cell-based, Methicillin-resistant Staphylococcus aureus
[8] = tested on: human keratinocyte cell line HaCaT; assay: Lactate dehydrogenase; assay type: cell-based; settings: HaCaT cells, 100 μM peptide, 24 h, compared to the positive control
Procedure, shortened: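 Peptide added at 100 µM to 1 µM for 24 h. Lysis buffer gave maximum LDH; after 45 min, supernatant reacted 30 min dark at room temperature, then stopped. Absorbance read at 490 and 680 nm. Release expressed as percent of 1% Triton X-100, PBS negative; nine replicates from three experiments, mean ± SEM.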

Substance	MBC [1] [µM]	MIC [1] [µM]	MBC [2] [µM]	MIC [2] [µM]	MBC (MRSA (NCTC 12493) [3]) [µM]	MIC (MRSA (NCTC 12493) [3]) [µM]	MBC [4] [µM]	MIC [4] [µM]	MBC [5] [µM]	MIC [5] [µM]	MBC [6] [µM]	MIC [6] [µM]	MBC (MRSA (BO38 V1S1 A)) [µM]	MIC (MRSA (BO38 V1S1 A)) [µM]	MBC (MRSA (BO42 V2E1 A)) [µM]	MIC (MRSA (BO42 V2E1 A)) [µM]	MBC (MRSA (ATCC BAA 1707)) [µM]	MIC (MRSA (ATCC BAA 1707)) [µM]	MIC (S. aureus (NCTC 10788); MHB with 6 μM NH4Cl) [µM]	MIC (S. aureus (NCTC 10788); MHB with 1 mM MgCl2) [µM]	other results
GVIFNALK-NH2 [GV8]	> 512	> 512	> 512	> 512	> 512	> 512	> 512	> 512	> 512	> 512	> 512	> 512	> 512	> 512	> 512	> 512	> 512	> 512			
GVIFNALKGVAK-NH2 [GV12]	> 512	> 512	> 512	> 512	> 512	> 512	> 512	> 512	> 512	> 512	> 512	> 512	> 512	> 512	> 512	> 512	> 512	> 512			
GVIFNALKGVAKTVAAQLLK-NH2 [GV20]	8	4	32	8	8	8	64	32	64	16	64	32	32	16	64	32	32	16	4	4	MIC (S. aureus (NCTC 10788); MHB with 2.5 mM CaCl2): 4 µM; MIC (S. aureus (NCTC 10788); MHB with 4 mM FeCl3): 4 µM; MIC (S. aureus (NCTC 10788); MHB with 4.5 mM KCl): 8 µM; MIC (S. aureus (NCTC 10788); MHB with 8 mM ZnCl2): 4 µM; MIC (S. aureus (NCTC 10788); MHB with 150 mM NaCl): 4 µM; MIC (S. aureus (NCTC 10788); MHB with 10% horse serum): 8 µM; MIC (S. aureus (NCTC 10788); PBS (no added salt)): 4 µM; MIC (MRSA (NCTC 12493) [7]; MHB with 6 μM NH4Cl): 8 µM; MIC (MRSA (NCTC 12493) [7]; MHB with 1 mM MgCl2): 8 µM; MIC (MRSA (NCTC 12493) [7]; MHB with 2.5 mM CaCl2): 16 µM; MIC (MRSA (NCTC 12493) [7]; MHB with 4 mM FeCl3): 8 µM; MIC (MRSA (NCTC 12493) [7]; MHB with 4.5 mM KCl): 16 µM; MIC (MRSA (NCTC 12493) [7]; MHB with 8 mM ZnCl2): 8 µM; MIC (MRSA (NCTC 12493) [7]; MHB with 150 mM NaCl): 8 µM; MIC (MRSA (NCTC 12493) [7]; MHB with 10% horse serum): 16 µM; MIC (MRSA (NCTC 12493) [7]; PBS (no added salt)): 8 µM
GVIFNALKGVAKTVAAQLLKK-NH2 [GV21]	4	2	8	4	4	4	16	16	8	4	16	16	8	8	16	8	8	4	2	2	LDH release rate (maximum) [8]: 22.36%; MIC (S. aureus (NCTC 10788); MHB with 2.5 mM CaCl2): 2 µM; MIC (S. aureus (NCTC 10788); MHB with 4 mM FeCl3): 2 µM; MIC (S. aureus (NCTC 10788); MHB with 4.5 mM KCl): 2 µM; MIC (S. aureus (NCTC 10788); MHB with 8 mM ZnCl2): 2 µM; MIC (S. aureus (NCTC 10788); MHB with 150 mM NaCl): 2 µM; MIC (S. aureus (NCTC 10788); MHB with 10% horse serum): 2 µM; MIC (S. aureus (NCTC 10788); PBS (no added salt)): 2 µM; MIC (MRSA (NCTC 12493) [7]; MHB with 6 μM NH4Cl): 4 µM; MIC (MRSA (NCTC 12493) [7]; MHB with 1 mM MgCl2): 4 µM; MIC (MRSA (NCTC 12493) [7]; MHB with 2.5 mM CaCl2): 4 µM; MIC (MRSA (NCTC 12493) [7]; MHB with 4 mM FeCl3): 4 µM; MIC (MRSA (NCTC 12493) [7]; MHB with 4.5 mM KCl): 4 µM; MIC (MRSA (NCTC 12493) [7]; MHB with 8 mM ZnCl2): 4 µM; MIC (MRSA (NCTC 12493) [7]; MHB with 150 mM NaCl): 4 µM; MIC (MRSA (NCTC 12493) [7]; MHB with 10% horse serum): 4 µM; MIC (MRSA (NCTC 12493) [7]; PBS (no added salt)): 4 µM
GVIFNALKGVAKTVAAQLLKKAR-NH2 [GV23]	16	2	8	4	2	2	64	32	16	16	16	16	8	2	8	8	8	8	2	2	MIC (S. aureus (NCTC 10788); MHB with 2.5 mM CaCl2): 2 µM; MIC (S. aureus (NCTC 10788); MHB with 4 mM FeCl3): 2 µM; MIC (S. aureus (NCTC 10788); MHB with 4.5 mM KCl): 2 µM; MIC (S. aureus (NCTC 10788); MHB with 8 mM ZnCl2): 2 µM; MIC (S. aureus (NCTC 10788); MHB with 150 mM NaCl): 2 µM; MIC (S. aureus (NCTC 10788); MHB with 10% horse serum): 2 µM; MIC (S. aureus (NCTC 10788); PBS (no added salt)): 2 µM; MIC (MRSA (NCTC 12493) [7]; MHB with 6 μM NH4Cl): 4 µM; MIC (MRSA (NCTC 12493) [7]; MHB with 1 mM MgCl2): 4 µM; MIC (MRSA (NCTC 12493) [7]; MHB with 2.5 mM CaCl2): 2 µM; MIC (MRSA (NCTC 12493) [7]; MHB with 4 mM FeCl3): 2 µM; MIC (MRSA (NCTC 12493) [7]; MHB with 4.5 mM KCl): 2 µM; MIC (MRSA (NCTC 12493) [7]; MHB with 8 mM ZnCl2): 2 µM; MIC (MRSA (NCTC 12493) [7]; MHB with 150 mM NaCl): 2 µM; MIC (MRSA (NCTC 12493) [7]; MHB with 10% horse serum): 2 µM; MIC (MRSA (NCTC 12493) [7]; PBS (no added salt)): 2 µM
TVAAQLLKKAR-NH2 [GV11]	> 512	> 512	> 512	> 512	> 512	> 512	> 512	> 512	> 512	> 512	> 512	> 512	> 512	> 512	> 512	> 512	> 512	> 512			
